Assay results reported in article PMC11252922 (Proceedings of the National Academy of Sciences of the …, 2024).
Changes are numbered by the printed parent chain. Where no end group is shown, it is not given here. The star is where a group is joined. Cbz = O=C(OCc1ccccc1)*

Legend:
human TG2 = target: T1, human TG2 (Homo sapiens, UniProt P21980); assay: kinetic analysis of irreversible inhibitors using 1 as the TG2 substrate; format: biochemical; conditions: KM of substrate 1 used in the inhibitor analysis (Fig. 1D legend)
T1 sequence (P21980 1-687): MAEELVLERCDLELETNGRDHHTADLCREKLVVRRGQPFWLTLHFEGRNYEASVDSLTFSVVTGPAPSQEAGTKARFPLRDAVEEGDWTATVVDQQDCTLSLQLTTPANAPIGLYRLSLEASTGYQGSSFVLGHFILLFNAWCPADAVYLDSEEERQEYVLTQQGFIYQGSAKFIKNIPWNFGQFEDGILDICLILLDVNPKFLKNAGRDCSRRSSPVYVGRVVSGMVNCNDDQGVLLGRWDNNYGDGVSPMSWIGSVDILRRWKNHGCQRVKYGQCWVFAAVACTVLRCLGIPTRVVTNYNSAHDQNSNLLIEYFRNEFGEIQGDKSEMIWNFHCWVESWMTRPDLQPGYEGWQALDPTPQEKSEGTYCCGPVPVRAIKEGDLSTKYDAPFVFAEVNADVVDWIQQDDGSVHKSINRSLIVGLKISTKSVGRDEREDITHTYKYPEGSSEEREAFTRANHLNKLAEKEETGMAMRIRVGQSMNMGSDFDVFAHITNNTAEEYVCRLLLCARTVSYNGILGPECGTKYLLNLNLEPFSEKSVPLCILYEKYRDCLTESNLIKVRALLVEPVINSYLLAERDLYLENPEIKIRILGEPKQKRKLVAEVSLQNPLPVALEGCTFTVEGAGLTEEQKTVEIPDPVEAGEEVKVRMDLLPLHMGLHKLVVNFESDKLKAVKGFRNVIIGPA
How it was run: (§1)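 N-terminally His-tagged human TG2, wild type or site-directed mutant, was expressed in E. coli BAP1 and purified by Ni-NTA, anion exchange and size exclusion. Steady-state deamidation was assayed at 1 μM enzyme with varying Gln-peptide substrate concentrations. Released NH4+ was coupled to glutamate dehydrogenase with 10 mM α-ketoglutarate and 500 μM NADH in 200 mM MOPS. Ca2+ was 5 mM unless otherwise varied.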

TG2 S3-2 Mut (E329A) = target: T2, TG2 S3-2 Mut (E329A) (Homo sapiens, UniProt P21980, E329A); assay: steady-state kinetic analysis with S3-2 mutant; format: biochemical; conditions: S3-2 (E329A) mutant, result in words
T2 sequence (P21980 1-687 E329A): T1 sequence (P21980 1-687) with E329A
How it was run: as §1

Km (human TG2)	catalytic activity of S3-2 mutant against the substrate (TG2 S3-2 Mut (E329A))	Substance
175 µM	barely detectable	AcPQLPF [Compound 1]
	negligible	Cbz-Gln-Gly [ZQG, reference compound]
